pEC50, pIC50: −log10 of the molar value.
How the values were obtained:
[1] = biological target: T1, Nuclear receptor ROR-gamma (Homo sapiens, UniProt P51449); assay: Inverse agonist activity at human recombinant GST-tagged RORgammat ligand binding domain assessed as effect on receptor-biotin tagged TRAP220 co-activator peptide interaction using 10 nM GST-RORgamma LBD by FRET-based assay
T1 sequence (P51449 whole entry): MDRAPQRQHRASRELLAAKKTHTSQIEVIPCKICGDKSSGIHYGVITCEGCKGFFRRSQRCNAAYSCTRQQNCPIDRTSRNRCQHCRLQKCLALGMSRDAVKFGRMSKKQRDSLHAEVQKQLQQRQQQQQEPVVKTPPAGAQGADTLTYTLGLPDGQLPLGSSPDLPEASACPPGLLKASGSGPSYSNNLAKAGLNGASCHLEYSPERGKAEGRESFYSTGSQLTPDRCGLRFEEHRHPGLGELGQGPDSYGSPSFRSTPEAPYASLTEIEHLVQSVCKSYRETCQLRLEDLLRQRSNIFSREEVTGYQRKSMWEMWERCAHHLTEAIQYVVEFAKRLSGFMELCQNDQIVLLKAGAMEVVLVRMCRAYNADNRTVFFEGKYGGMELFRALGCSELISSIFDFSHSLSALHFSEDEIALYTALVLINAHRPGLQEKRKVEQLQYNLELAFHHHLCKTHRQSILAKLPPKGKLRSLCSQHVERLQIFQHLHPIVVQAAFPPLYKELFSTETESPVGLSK
Procedure, shortened: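 Recombinant human GST-RORγ LBD (10 nM) with 40 nM biotin-TRAP220 co-activator peptide, 50 nM SAAPC, 1.5 nM Eu-anti-GST IgG. Buffer: 20 mM Tris-HCl pH 7.0, 60 mM NaCl, 5 mM MgCl2, 1 mM DTT, 0.1% BSA, 1.0% DMSO. FRET read on plate reader. IC50 is the mean of at least two runs.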

[2] = biological target: T1, Nuclear receptor ROR-gamma; assay: Inverse agonist activity at human recombinant GST-tagged RORgammat ligand binding domain assessed as effect on receptor-biotin tagged TRAP220 co-activator peptide interaction using 10 nM GST-RORgamma LBD by FRET-based assay
[3] = Clearance in human hepatocytes relative to hepatic blood flow; type: ADME, cell-based, Liver, Hepatocyte; conditions: read-out: CLH
[4] = Clearance in rat hepatocytes relative to hepatic blood flow; type: ADME, cell-based, Liver, Hepatocyte; conditions: read-out: CLH
[5] = Clearance in mouse hepatocytes relative to hepatic blood flow; type: ADME, cell-based, Liver, Hepatocyte; conditions: read-out: CLH
[6] = biological target: T1, Nuclear receptor ROR-gamma; assay: Inverse agonist activity at Gal4 DNA binding domain-tagged human RORgammat expressed in HEK293T cells assessed as effect on receptor-mediated transcriptional activity by luciferase reporter gene assay; type: functional, cell-based, HEK-293T
Procedure, shortened: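 293T cells transfected with a Gal4:RORγ luciferase reporter. Cells seeded day 1 and transfected day 2; compound added in assay medium after transfection. Day 3: cells lysed and luminescence read by dual-flash. Dose-response EC50 is the mean of at least two runs.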

[7] = Apparent permeability from apical to basolateral side in human Caco2 cells; type: ADME, cell-based; conditions: Caco-2
[8] = Apparent permeability from basolateral to apical side in human Caco2 cells; type: ADME, cell-based; conditions: Caco-2
[9] = Inhibition of CYP450 (unknown origin); type: ADME; conditions: human
[10] = Half life in rat at 2 mg/kg, iv; type: ADME, organism-based; conditions: in vivo
Procedure, shortened: (§1)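 Rats dosed at 2.0 mg/kg intravenously in SPEW vehicle. Plasma exposure profiled for T1/2 and Cmax.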

[11] = AUC (infinity) in rat at 2 mg/kg, iv; type: ADME, organism-based; design: dose 2 mg/kg, time infinity, route intravenous; conditions: in vivo
Procedure, shortened: (§2)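 Rat PK; iv dosing at 2.0 mg/Kg in SPEW vehicle, oral dosing at 10 mg/Kg in 0.1% CMC-0.2%Tween; AUCinf reported in ng*hr/mL.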

[12] = AUC (infinity) in rat at 10 mg/kg, po; type: ADME, organism-based; design: dose 10 mg/kg, route oral, time infinity; conditions: in vivo; procedure, shortened: as §2
[13] = Cmax in rat at 2 mg/kg, iv; type: ADME, organism-based; design: dose 2 mg/kg, route intravenous; conditions: in vivo; procedure, shortened: as §1
[14] = Cmax in rat at 10 mg/kg, po; type: ADME, organism-based; design: dose 10 mg/kg, route oral; conditions: in vivo
Rattus norvegicus = assay: Clearance in rat at 2 mg/kg, iv relative to hepatic blood flow; type: ADME, organism-based, Liver; conditions: in vivo
Procedure, shortened: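 Rats given 2.0 mg/kg iv in SPEW vehicle. Clearance is expressed as % of hepatic blood flow (%Qh).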

[15] = Oral bioavailability in rat at 10 mg/kg; type: ADME, organism-based; conditions: in vivo

SMILES | pIC50 [1] | pEC50 [6] | also measured
CN(C)C(=O)c1ccc(Cl)c(-c2ccc3c(c2)CCCN3C(=O)c2c(F)cccc2Cl)c1 | 5.68 | – | –
CN(C(=O)c1c(F)cccc1Cl)c1ccc(-c2cc(C(N)=O)ccc2Cl)cc1F | – | – | pIC50 [2]: 5.71
NC(=O)c1ccc(Cl)c(-c2ccc3c(c2)OCCN3C(=O)c2c(F)cccc2Cl)c1 | 5.72 | – | hepatic extraction ratio [3]: 0.76; hepatic extraction ratio [4]: 0.85; hepatic extraction ratio [5]: 0.82
NC(=O)c1cc(-c2ccc3c(c2)CCCN3C(=O)c2c(F)cccc2Cl)c(F)cc1F | 5.15 | – | –
NC(=O)c1cc(-c2ccc3c(c2)CCCN3C(=O)c2c(F)cccc2Cl)c(Cl)cc1F | 6.26 | 6.85 | –
O=C(NC1CCCC1)c1ccc(Cl)c(-c2ccc3c(c2)CCCN3C(=O)c2c(F)cccc2Cl)c1 | 6.43 | 6.48 | –
NC(=O)c1ccc(Cl)c(-c2ccc3c(c2)CCCN3C(=O)c2c(F)cccc2Cl)c1 | 6.66 | 6.70 | –
CCN(C(=O)c1c(F)cccc1Cl)c1ccc(-c2cc(C(N)=O)ccc2Cl)cc1C(F)(F)F | 5.80 | – | –
NC(=O)c1ccc(Cl)c(-c2ccc3c(c2)CCN3C(=O)c2c(F)cccc2Cl)c1 | 5.32 | – | –
CN(C(=O)c1c(F)cccc1Cl)c1ccc(-c2cc(C(N)=O)ccc2Cl)cc1C(F)(F)F | – | 6.32 | pIC50 [2]: 6.64
[2H]C([2H])([2H])N(C(=O)c1c(F)cccc1Cl)c1ncc(-c2cc(C(N)=O)ccc2Cl)cc1OCC1CCC1 | 8.00 | 7.22 | –
CC(C)Oc1cc(-c2cc(C(N)=O)ccc2Cl)ccc1N(C)C(=O)c1c(F)cccc1Cl | 7.27 | 6.74 | –
O=C(NCCN1CCOCC1)c1ccc(Cl)c(-c2ccc3c(c2)CCCN3C(=O)c2c(F)cccc2Cl)c1 | 5.67 | – | –
CN(C(=O)c1c(F)cccc1Cl)c1ccc(-c2cc(C(N)=O)ccc2Cl)cc1OCC(F)(F)F | 7.96 | 7.03 | hepatic extraction ratio [3]: 0.88; hepatic extraction ratio [4]: 0.83; Papp A→B [7]: 32.2 ×10⁻⁶ cm/s; Papp B→A [8]: 35.3 ×10⁻⁶ cm/s; inhibition (INH) [9]: Not Active; half-life [10]: 1.3 h; AUC(0-inf) [11]: 1130 ng·h/mL; AUC(0-inf) [12]: 1550 ng·h/mL; Cmax [13]: 2350 ng/mL; Cmax [14]: 1010 ng/mL; CLH (Rattus norvegicus): 54%; bioavailability [15]: 28%
CN(C(=O)c1c(F)cccc1Cl)c1ccc(-c2cc(C(N)=O)ccc2Cl)cc1Br | – | 6.11 | pIC50 [2]: 6.09
COc1cc(-c2cc(C(N)=O)ccc2Cl)ccc1N(C)C(=O)c1c(F)cccc1Cl | – | 6.01 | pIC50 [2]: 6.43
NC(=O)c1cc(F)cc(-c2ccc3c(c2)CCCN3C(=O)c2c(F)cccc2Cl)c1 | 4.89 | – | –
O=C(NCC(O)CO)c1ccc(Cl)c(-c2ccc3c(c2)CCCN3C(=O)c2c(F)cccc2Cl)c1 (configuration not stated) | 6.12 | – | –
CN1CCN(C(=O)c2c(F)cccc2Cl)c2ccc(-c3cc(C(N)=O)ccc3Cl)cc21 | 6.60 | 6.68 | –
NC(=O)c1ccc(Cl)c(-c2ccc3c(c2)C(F)(F)CCN3C(=O)c2c(F)cccc2Cl)c1 | 5.44 | – | hepatic extraction ratio [3]: 0.74; hepatic extraction ratio [4]: 0.86; hepatic extraction ratio [5]: 0.83
CCCCOc1cc(-c2cc(C(N)=O)ccc2Cl)ccc1N(C)C(=O)c1c(F)cccc1Cl | 7.66 | 7.00 | –
CC1(C)CCN(C(=O)c2c(F)cccc2Cl)c2ccc(-c3cc(C(N)=O)ccc3Cl)cc21 | 6.70 | 6.52 | –
CCCOc1cc(-c2cc(C(N)=O)ccc2Cl)ccc1N(C)C(=O)c1c(F)cccc1Cl | 7.96 | 7.24 | –
CC1CCc2cc(-c3cc(C(N)=O)ccc3Cl)ccc2N1C(=O)c1c(F)cccc1Cl (configuration not stated) | 5.00 | – | –
NC(=O)c1ccc(Cl)c(-c2ccc3c(c2)CCCCN3C(=O)c2c(F)cccc2Cl)c1 | 6.44 | 6.28 | –

SMILES | pIC50 [1] | pEC50 [6] | also measured
CN(C(=O)c1c(F)cccc1Cl)c1ccc(-c2cc(C(N)=O)ccc2Cl)cc1Cl | – | – | pIC50 [2]: 5.68
CN(C(=O)c1c(F)cccc1Cl)c1ncc(-c2cc(C(N)=O)ccc2Cl)cc1OCC1CCC1 | 8.00 | 7.24 | –
CCN(CC)c1cc(-c2cc(C(N)=O)ccc2Cl)ccc1N(C)C(=O)c1c(F)cccc1Cl | 8.52 | 7.92 | –
NC(=O)c1cccc(-c2ccc3c(c2)CCCN3C(=O)c2c(F)cccc2Cl)c1 | 5.21 | – | –
Cc1ccc(C(N)=O)cc1-c1ccc2c(c1)CCCN2C(=O)c1c(F)cccc1Cl | 6.52 | 6.35 | –
NC(=O)c1cc(-c2ccc3c(c2)CCCN3C(=O)c2c(F)cccc2Cl)ccc1F | 5.03 | – | –
[2H]C([2H])([2H])N(C(=O)c1c(F)cccc1Cl)c1ncc(-c2cc(C(N)=O)ccc2Cl)cc1OCC(F)(F)F | 7.05 | 6.61 | –
CNC(=O)c1ccc(Cl)c(-c2ccc3c(c2)CCCN3C(=O)c2c(F)cccc2Cl)c1 | 7.00 | 6.70 | –
CN(C(=O)c1c(F)cccc1Cl)c1ccc(-c2cc(C(N)=O)ccc2Cl)cc1N1CCCCC1 | 8.52 | 8.10 | –
COc1ccc(C(N)=O)cc1-c1ccc2c(c1)CCCN2C(=O)c1c(F)cccc1Cl | 6.00 | – | –
CCN(C(=O)c1c(F)cccc1Cl)c1ccc(-c2cc(C(N)=O)ccc2Cl)cc1OC | – | – | pIC50 [2]: 5.82
CCc1cc(-c2cc(C(N)=O)ccc2Cl)ccc1N(C)C(=O)c1c(F)cccc1Cl | – | 6.46 | pIC50 [2]: 6.14
Cn1ccc2c(S(=O)(=O)N(CC(F)(F)F)c3ccc(-c4cc(C(N)=O)ccc4Cl)cc3)cccc21 | 6.15 | – | –
NC(=O)c1ccc(F)c(-c2ccc3c(c2)CCCN3C(=O)c2c(F)cccc2Cl)c1 | 4.96 | – | –
CC1(C)Cc2cc(-c3cc(C(N)=O)ccc3Cl)ccc2N(C(=O)c2c(F)cccc2Cl)C1 | 6.19 | 6.35 | –
CN(C(=O)c1c(F)cccc1Cl)c1ncc(-c2cc(C(N)=O)ccc2Cl)cc1OCC(F)(F)F | 7.70 | 6.61 | Papp A→B [7]: 35.9 ×10⁻⁶ cm/s; Papp B→A [8]: 54.5 ×10⁻⁶ cm/s; inhibition (INH) [9]: Not Active
CCOc1cc(-c2cc(C(N)=O)ccc2Cl)ccc1N(C)C(=O)c1c(F)cccc1Cl | 7.30 | 6.74 | –
CCNc1cc(-c2cc(C(N)=O)ccc2Cl)ccc1N(C)C(=O)c1c(F)cccc1Cl | 6.30 | 6.14 | –
O=C(NCCO)c1ccc(Cl)c(-c2ccc3c(c2)CCCN3C(=O)c2c(F)cccc2Cl)c1 | 6.72 | 6.68 | –
Cc1cc(-c2cc(C(N)=O)ccc2Cl)ccc1N(C)C(=O)c1c(F)cccc1Cl | – | – | pIC50 [2]: 5.37
CCNC(=O)c1ccc(Cl)c(-c2ccc3c(c2)CCCN3C(=O)c2c(F)cccc2Cl)c1 | 6.48 | 6.80 | –
CN(C(=O)c1c(F)cccc1Cl)c1ccc(-c2cc(C(N)=O)ccc2Cl)cc1 | – | – | pIC50 [2]: 5.06
COCCNC(=O)c1ccc(Cl)c(-c2ccc3c(c2)CCCN3C(=O)c2c(F)cccc2Cl)c1 | 5.87 | – | –
CCN(C(=O)c1c(F)cccc1Cl)c1ccc(-c2cc(C(N)=O)ccc2Cl)cc1 | – | – | pIC50 [2]: 5.89
